Assays:
HEK-293T = assay: Multiplex assay against HEK293T; format: toxicity, cell-based; settings: human;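 for Population Tubulin-Different-Phenotype (%): share of the cells with healthy nuclei that show this phenotype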
Summary of the method: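 Compound was added to live cells that had been stained at seeding with Hoechst33342, BioTracker Green Microtubule Cytoskeleton Dye, MitoTracker Red and Annexin V Alexa Fluor 680, and imaging followed on a CQ1 microscope at 37°C and 5% CO2. CellPathfinder machine-learning gating divided cells into Hoechst high-intensity objects or normal cells, normal cells into healthy, pyknosed or fragmented nuclei, and pyknosed cells into mitotic or apoptotic. Tubulin, mitochondrial-mass and membrane-permeability phenotypes are per cents of healthy-nucleus cells.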

Fibroblast = assay: Incucyte cell viability with human fibroblast; format: toxicity, cell-based; settings: 10 µM, compound concentration 10 uM; note: filed as whole numbers so only -1 and 0 and 1 occur
[1] = 12 h, 1 µM, compound concentration 1 uM, replicate 1
[2] = 12 h, 1 µM, compound concentration 1 uM, replicate 2
[3] = 12 h, 10 µM, compound concentration 10 uM, replicate 1
[4] = 12 h, 10 µM, compound concentration 10 uM, replicate 2
[5] = 24 h, 1 µM, compound concentration 1 uM, replicate 1
[6] = 24 h, 1 µM, compound concentration 1 uM, replicate 2
[7] = 24 h, 10 µM, compound concentration 10 uM, replicate 1
[8] = 24 h, 10 µM, compound concentration 10 uM, replicate 2

## CN(C)CCOc1ccc(-c2nc(-c3ccncc3)c(-c3ccc4c(c3)CC/C4=N\O)[nH]2)cc1 [SB590885]
HEK-293T; [1]
  Population Apoptotic (%): 25%
  Population Fragmented Nuclei (%): 15%
  Population Healthy Nuclei (%): 65%
  Population Hoechst High Intensity Objects (%): 22%
  Population Membrane Permeable-Phenotype (%): 30%
  Population Mitochondria Different-Phenotype (%): 8%
  Population Mitotic Cells (%): 74%
  Population Normal (%): 77%
  Population Pyknosed Nuclei (%): 18%
  Population Tubulin-Different-Phenotype (%): 44%
  Total Cell Count: 678
HEK-293T; [2]
  Population Apoptotic (%): 17%
  Population Fragmented Nuclei (%): 2%
  Population Healthy Nuclei (%): 88%
  Population Hoechst High Intensity Objects (%): 12%
  Population Membrane Permeable-Phenotype (%): 12%
  Population Mitochondria Different-Phenotype (%): 23%
  Population Mitotic Cells (%): 82%
  Population Normal (%): 87%
  Population Pyknosed Nuclei (%): 8%
  Population Tubulin-Different-Phenotype (%): 76%
  Total Cell Count: 1120
HEK-293T; [3]
  Population Apoptotic (%): 28%
  Population Fragmented Nuclei (%): 12%
  Population Healthy Nuclei (%): 69%
  Population Hoechst High Intensity Objects (%): 9%
  Population Membrane Permeable-Phenotype (%): 4%
  Population Mitochondria Different-Phenotype (%): 8%
  Population Mitotic Cells (%): 71%
  Population Normal (%): 90%
  Population Pyknosed Nuclei (%): 18%
  Population Tubulin-Different-Phenotype (%): 5%
  Total Cell Count: 676
HEK-293T; [4]
  Population Apoptotic (%): 8%
  Population Fragmented Nuclei (%): 7%
  Population Healthy Nuclei (%): 87%
  Population Hoechst High Intensity Objects (%): 1%
  Population Membrane Permeable-Phenotype (%): 3%
  Population Mitotic Cells (%): 91%
  Population Normal (%): 98%
  Population Pyknosed Nuclei (%): 4%
  Population Tubulin-Different-Phenotype (%): 9%
  Total Cell Count: 1929
HEK-293T; [5]
  Population Apoptotic (%): 24%
  Population Fragmented Nuclei (%): 15%
  Population Healthy Nuclei (%): 69%
  Population Hoechst High Intensity Objects (%): 24%
  Population Membrane Permeable-Phenotype (%): 23%
  Population Mitochondria Different-Phenotype (%): 14%
  Population Mitotic Cells (%): 75%
  Population Normal (%): 75%
  Population Pyknosed Nuclei (%): 15%
  Population Tubulin-Different-Phenotype (%): 48%
  Total Cell Count: 670
HEK-293T; [6]
  Population Apoptotic (%): 10%
  Population Fragmented Nuclei (%): 6%
  Population Healthy Nuclei (%): 86%
  Population Hoechst High Intensity Objects (%): 18%
  Population Membrane Permeable-Phenotype (%): 27%
  Population Mitochondria Different-Phenotype (%): 7%
  Population Mitotic Cells (%): 89%
  Population Normal (%): 81%
  Population Pyknosed Nuclei (%): 6%
  Population Tubulin-Different-Phenotype (%): 65%
  Total Cell Count: 1437
HEK-293T; [7]
  Population Apoptotic (%): 20%
  Population Fragmented Nuclei (%): 9%
  Population Healthy Nuclei (%): 85%
  Population Hoechst High Intensity Objects (%): 5%
  Population Membrane Permeable-Phenotype (%): 10%
  Population Mitochondria Different-Phenotype (%): 5%
  Population Mitotic Cells (%): 79%
  Population Normal (%): 94%
  Population Pyknosed Nuclei (%): 5%
  Population Tubulin-Different-Phenotype (%): 8%
  Total Cell Count: 810
HEK-293T; [8]
  Population Apoptotic (%): 1%
  Population Fragmented Nuclei (%): 24%
  Population Healthy Nuclei (%): 73%
  Population Hoechst High Intensity Objects (%): 3%
  Population Membrane Permeable-Phenotype (%): 7%
  Population Mitochondria Different-Phenotype (%): 1%
  Population Mitotic Cells (%): 98%
  Population Normal (%): 96%
  Population Pyknosed Nuclei (%): 2%
  Population Tubulin-Different-Phenotype (%): 10%
  Total Cell Count: 3237
Fibroblast; 0 h, replicate number 1, timepoint 0 hours
  Growth Rate: 0
Fibroblast; 18 h, replicate number 2, timepoint 18 hours
  Growth Rate: 1
Fibroblast; 24 h, replicate number 1, timepoint 24 hours
  Growth Rate: 1
Fibroblast; 24 h, replicate number 2, timepoint 24 hours
  Growth Rate: 0
